Laboratory results published in ChEMBL document CHEMBL1153063 (Bioorg Med Chem Lett, 2009).

Tests used:
[1] = target: Neuronal acetylcholine receptor subunit alpha-7 (Rattus norvegicus, UniProt Q05941); assay: Displacement of [125I]BTX from rat alpha7 nAChR expressed in rat GH4C1 cells; format: cell-based, GH4-C1
Method in brief: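 GH₄C₁ cell binding with [¹²⁵I]-BTX; six-point dose–response curve in triplicate, values averaged.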

[2] = target: Neuronal acetylcholine receptor subunit alpha-7 (Rattus norvegicus) (UniProt Q05941); assay: Agonist activity at rat alpha7 nAChR expressed in Xenopus oocytes at 32 uM by two-electrode voltage clamp technique relative to nicotine; format: functional, cell-based; details: Oocyte
Chain of Neuronal acetylcholine receptor subunit alpha-7 (Rattus norvegicus) (Q05941 whole entry): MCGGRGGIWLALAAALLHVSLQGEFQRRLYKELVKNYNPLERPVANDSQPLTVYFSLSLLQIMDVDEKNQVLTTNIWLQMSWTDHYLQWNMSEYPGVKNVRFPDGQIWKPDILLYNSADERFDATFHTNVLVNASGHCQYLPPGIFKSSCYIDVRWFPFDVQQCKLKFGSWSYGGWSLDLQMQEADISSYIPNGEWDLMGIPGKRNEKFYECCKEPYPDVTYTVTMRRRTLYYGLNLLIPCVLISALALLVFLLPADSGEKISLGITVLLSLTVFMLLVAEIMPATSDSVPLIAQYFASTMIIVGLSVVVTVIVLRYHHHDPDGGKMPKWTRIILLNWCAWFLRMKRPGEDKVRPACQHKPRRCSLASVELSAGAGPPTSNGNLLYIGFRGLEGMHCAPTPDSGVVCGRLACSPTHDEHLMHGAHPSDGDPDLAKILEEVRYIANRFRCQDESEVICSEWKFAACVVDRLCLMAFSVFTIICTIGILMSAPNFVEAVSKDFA
Method in brief: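 Rat alpha7 nAChR cRNA (10–50 ng) injected into Xenopus oocytes defolliculated with collagenase (1.3 mg/mL, 3 h); oocytes kept in Barth's saline up to 2 weeks. Test compounds applied at 32 µM.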

[3] = Intrinsic clearance in human liver microsomes at 1 uM at pH 7.4 after 30 mins; format: ADME, Microsome
Method in brief: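 Pooled liver microsomes in phosphate buffer pH 7.4, 1 μM substrate; sampled at 30 min.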

[4] = Plasma concentration in Sprague-Dawley rat at 5 mg/kg, sc after 1 hr; format: ADME, organism-based; design: dose 5 mg/kg, route subcutaneous
Method in brief: (§1)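 Male Sprague-Dawley rats (n = 3) given 5 mg/kg s.c.; brain, plasma and CSF levels assessed 1 h post dose.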

[5] = Octanol-aqueous buffer partition coefficient, log D at pH 7.4; format: physicochemical
[6] = Drug concentration in Sprague-Dawley rat brain at 5 mg/kg, sc after 1 hr; format: ADME, organism-based; design: dose 5 mg/kg, route subcutaneous; details: read-out: Drug uptake; method in brief: as §1
[7] = target: Neuronal acetylcholine receptor subunit alpha-3 (Homo sapiens, UniProt P32297); assay: Displacement of [3H]epibatidine from alpha3 nAChR in human IMR32 cells; format: cell-based, IMR-32
Chain of Neuronal acetylcholine receptor subunit alpha-3 (P32297 whole entry): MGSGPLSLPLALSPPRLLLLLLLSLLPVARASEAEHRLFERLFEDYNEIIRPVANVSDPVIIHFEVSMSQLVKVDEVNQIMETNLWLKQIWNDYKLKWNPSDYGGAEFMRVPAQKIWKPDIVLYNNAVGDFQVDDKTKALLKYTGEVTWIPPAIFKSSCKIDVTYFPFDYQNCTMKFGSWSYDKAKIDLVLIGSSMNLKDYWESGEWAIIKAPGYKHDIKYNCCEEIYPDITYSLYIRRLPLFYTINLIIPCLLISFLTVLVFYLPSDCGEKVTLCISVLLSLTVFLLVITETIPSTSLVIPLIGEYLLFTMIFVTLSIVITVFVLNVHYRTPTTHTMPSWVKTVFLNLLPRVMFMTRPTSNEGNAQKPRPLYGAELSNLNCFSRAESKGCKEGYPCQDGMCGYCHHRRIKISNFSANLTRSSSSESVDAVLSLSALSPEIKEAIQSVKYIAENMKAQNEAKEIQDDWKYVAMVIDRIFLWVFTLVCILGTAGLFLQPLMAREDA
Method in brief: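 IMR32 cell binding with [³H]-epibatidine; six-point dose–response curve in triplicate, values averaged.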

[8] = Drug concentration in Sprague-Dawley rat CSF at 5 mg/kg, sc after 1 hr; format: ADME, organism-based, Cerebrospinal fluid; design: dose 5 mg/kg, route subcutaneous; details: read-out: Drug uptake; method in brief: as §1
[9] = target: hERG (KCNH2) (Homo sapiens, UniProt Q12809); assay: Displacement of [3H]dofetilide from human ERG expressed in HEK293 cells at 10 uM; format: cell-based; details: HEK293 cells expressing human ERG, probe [3H]dofetilide
Chain of hERG (KCNH2) (Q12809 whole entry): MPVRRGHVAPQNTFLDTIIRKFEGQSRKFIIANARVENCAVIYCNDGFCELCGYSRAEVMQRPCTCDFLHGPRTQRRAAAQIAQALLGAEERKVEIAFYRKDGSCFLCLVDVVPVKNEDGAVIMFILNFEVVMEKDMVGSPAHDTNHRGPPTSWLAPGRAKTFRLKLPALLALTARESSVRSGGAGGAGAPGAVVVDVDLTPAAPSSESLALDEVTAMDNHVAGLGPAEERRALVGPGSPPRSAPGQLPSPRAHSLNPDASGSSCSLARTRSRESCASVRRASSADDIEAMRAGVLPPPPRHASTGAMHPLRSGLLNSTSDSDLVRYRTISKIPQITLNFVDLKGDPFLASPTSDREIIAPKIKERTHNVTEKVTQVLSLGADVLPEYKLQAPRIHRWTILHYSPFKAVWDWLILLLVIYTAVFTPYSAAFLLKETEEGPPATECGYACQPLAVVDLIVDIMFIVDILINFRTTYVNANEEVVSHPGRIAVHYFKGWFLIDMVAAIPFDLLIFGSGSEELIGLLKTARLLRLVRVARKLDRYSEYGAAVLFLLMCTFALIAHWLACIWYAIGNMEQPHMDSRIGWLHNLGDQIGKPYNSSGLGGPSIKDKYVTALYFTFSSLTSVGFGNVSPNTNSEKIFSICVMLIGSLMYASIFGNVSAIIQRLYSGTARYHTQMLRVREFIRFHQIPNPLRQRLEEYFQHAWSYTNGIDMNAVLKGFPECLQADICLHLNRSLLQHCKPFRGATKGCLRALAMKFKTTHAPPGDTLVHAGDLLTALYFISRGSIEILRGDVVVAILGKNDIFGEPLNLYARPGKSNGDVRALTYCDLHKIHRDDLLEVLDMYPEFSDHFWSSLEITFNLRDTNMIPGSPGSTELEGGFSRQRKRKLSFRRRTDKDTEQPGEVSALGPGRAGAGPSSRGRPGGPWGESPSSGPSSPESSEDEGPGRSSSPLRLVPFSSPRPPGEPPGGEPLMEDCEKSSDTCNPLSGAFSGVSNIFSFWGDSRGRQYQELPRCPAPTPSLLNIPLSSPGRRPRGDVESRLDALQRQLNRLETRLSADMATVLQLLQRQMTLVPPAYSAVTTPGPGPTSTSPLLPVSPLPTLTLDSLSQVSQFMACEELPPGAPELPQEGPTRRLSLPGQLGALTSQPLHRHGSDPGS
Method in brief: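 Binding of [³H]dofetilide to hERG stably expressed in HEK293 cells; reported as percent inhibition of binding.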

[10] = target: T1, 5-hydroxytryptamine receptor 3A (Homo sapiens, UniProt P46098); assay: Displacement of [3H]LY278584 from human 5HT3 receptor expressed in HEK293 cells; format: cell-based
T1 sequence (P46098 whole entry): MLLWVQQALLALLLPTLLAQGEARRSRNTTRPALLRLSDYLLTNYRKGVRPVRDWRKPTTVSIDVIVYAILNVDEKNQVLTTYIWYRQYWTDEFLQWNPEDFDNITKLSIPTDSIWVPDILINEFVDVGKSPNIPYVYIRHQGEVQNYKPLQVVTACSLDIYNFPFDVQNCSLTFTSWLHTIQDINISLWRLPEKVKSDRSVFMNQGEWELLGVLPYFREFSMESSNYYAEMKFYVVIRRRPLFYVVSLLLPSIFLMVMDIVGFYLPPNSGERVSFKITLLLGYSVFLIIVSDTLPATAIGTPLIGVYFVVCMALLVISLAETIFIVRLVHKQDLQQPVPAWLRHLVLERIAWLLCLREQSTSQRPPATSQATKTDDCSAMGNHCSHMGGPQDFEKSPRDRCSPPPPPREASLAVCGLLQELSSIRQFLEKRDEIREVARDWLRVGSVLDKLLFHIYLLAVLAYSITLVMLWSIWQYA
Method in brief: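 HEK293 cells expressing human 5-HT₃; [³H]-LY278584 binding, six-point dose–response curve in triplicate, values averaged.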

[11] = Aqueous solubility of the compound; format: physicochemical; details: buffer
[12] = target: Neuronal acetylcholine receptor; alpha4/beta2 (Rattus norvegicus, UniProt P09483+P12390); assay: Displacement of L-[3H]Nicotine from alpha4beta2 nAChR in rat brain homogenate by rapid filtration method; format: tissue-based
Chain of Neuronal acetylcholine receptor; alpha4/beta2 (P09483 whole entry): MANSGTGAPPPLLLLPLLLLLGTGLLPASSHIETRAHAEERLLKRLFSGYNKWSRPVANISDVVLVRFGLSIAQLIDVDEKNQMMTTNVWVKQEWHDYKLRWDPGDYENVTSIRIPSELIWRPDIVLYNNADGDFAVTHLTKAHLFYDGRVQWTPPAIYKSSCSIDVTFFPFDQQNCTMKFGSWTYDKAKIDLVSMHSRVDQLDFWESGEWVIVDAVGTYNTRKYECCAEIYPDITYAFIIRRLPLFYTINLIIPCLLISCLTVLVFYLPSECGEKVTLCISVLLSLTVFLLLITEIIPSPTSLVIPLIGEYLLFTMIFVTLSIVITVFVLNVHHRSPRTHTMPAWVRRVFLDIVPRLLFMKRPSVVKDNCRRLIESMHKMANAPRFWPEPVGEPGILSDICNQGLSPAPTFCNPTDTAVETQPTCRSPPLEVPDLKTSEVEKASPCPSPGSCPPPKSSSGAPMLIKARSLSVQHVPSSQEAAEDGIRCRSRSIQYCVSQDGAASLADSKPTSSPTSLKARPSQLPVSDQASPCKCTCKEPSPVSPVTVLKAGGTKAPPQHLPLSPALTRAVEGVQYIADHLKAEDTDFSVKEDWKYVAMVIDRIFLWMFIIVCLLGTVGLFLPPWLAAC
Chain of Neuronal acetylcholine receptor; alpha4/beta2 (P12390 whole entry): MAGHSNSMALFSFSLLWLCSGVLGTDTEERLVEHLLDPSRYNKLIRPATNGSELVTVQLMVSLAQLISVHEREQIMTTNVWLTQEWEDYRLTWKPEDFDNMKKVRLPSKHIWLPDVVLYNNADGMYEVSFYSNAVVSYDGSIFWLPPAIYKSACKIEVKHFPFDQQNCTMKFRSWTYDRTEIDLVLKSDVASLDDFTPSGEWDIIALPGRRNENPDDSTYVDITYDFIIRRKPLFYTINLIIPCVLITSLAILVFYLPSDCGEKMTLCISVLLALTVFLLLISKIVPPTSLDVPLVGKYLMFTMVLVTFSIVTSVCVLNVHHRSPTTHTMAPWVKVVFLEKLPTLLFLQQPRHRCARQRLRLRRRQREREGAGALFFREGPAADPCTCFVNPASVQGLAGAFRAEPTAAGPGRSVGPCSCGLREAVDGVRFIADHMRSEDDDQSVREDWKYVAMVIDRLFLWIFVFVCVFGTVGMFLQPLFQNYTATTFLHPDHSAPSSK

[13] = Ratio of drug level in brain to plasma in Sprague-Dawley rat at 5 mg/kg, sc after 1 hr; format: ADME, organism-based; design: dose 5 mg/kg, route subcutaneous
Method in brief: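 Male Sprague-Dawley rats (n = 3) received a single subcutaneous dose of 5 mg/kg. Brain, plasma and CSF drug levels were assessed 1 h post dose, and the brain level was expressed relative to the plasma level.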

Chain of Neuronal acetylcholine receptor subunit alpha-7 (Q05941 whole entry): as the sequence (Q05941 whole entry) above

Structure (SMILES)	Ki [1] [nM]	Activity [2] [%]	IC50 [12] [nM]	further results
CN1CCCN(C(=O)Oc2ccc(Br)cc2)CC1	> 5710	10	–	–
O=C(Oc1ccc(Br)cc1)N1CCN2CCC1CC2 [SSR180711]	–	158	> 5000	CLint scaled at 1 µM [3]: < 6.8 mL/min/kg; concentration at 1 h [4]: 648 ng/mL; logD [5]: 2.1; concentration at 1 h [6]: 5460 ng/g; IC50 [7]: > 6480 nM; concentration at 1 h [8]: 774 nM; inhibition at 10 µM [9]: 46%; IC50 [10]: > 3160 nM; solubility [11]: > 65 µg/mL; Kp at 1 h [13]: 9.1
O=C(Nc1ccc(Br)cc1)OC1CN2CCC1C2 (configuration not stated) [QUINUCLIDINE CARBAMATE]	–	90	–	–
O=C(Oc1cccc(Br)c1)N1CCN2CCC1CC2	9.5	70	–	–
O=C(Oc1ccc2ccccc2c1)N1CCN2CCC1CC2	23	175	9880	CLint scaled at 1 µM [3]: 12 mL/min/kg; concentration at 1 h [4]: 463 ng/mL; logD [5]: 2.3; concentration at 1 h [6]: 5290 ng/g; IC50 [7]: 4910 nM; concentration at 1 h [8]: 343 nM; inhibition at 10 µM [9]: 8%; IC50 [10]: > 3160 nM; solubility [11]: > 65 µg/mL; Kp at 1 h [13]: 11.6
O=C(c1ccccc1)c1cccc(OC(=O)N2CCN3CCC2CC3)c1	11	98	2610	–
Cc1cc(OC(=O)N2CCN3CCC2CC3)ccc1Br	50	83	7220	IC50 [7]: 4020 nM
Cc1cccc(OC(=O)N2CCN3CCC2CC3)c1	25	46	–	–
Cc1ccc(OC(=O)N2CCN3CCC2CC3)cc1	178	202	–	–
O=C(Oc1cccc(-c2ccccc2)c1)N1CCN2CCC1CC2	9	9	–	–
C[C@@H]1CN(C(=O)Oc2ccc(Br)cc2)[C@@H](C)CN1	> 5000	–	–	–
COc1ccc(OC(=O)N2CCN3CCC2CC3)cc1	201	126	–	–
COc1cccc(OC(=O)N2CCN3CCC2CC3)c1	79	26	–	–
O=C(Nc1ccc(Br)cc1)N1CCN2CCC1CC2	328	–	–	–
C[C@@H]1CN(C(=O)Oc2ccc(Br)cc2)CCN1	> 5000	< 0.1	–	–
O=C(Oc1ccc(F)cc1)N1CCN2CCC1CC2	537	100	1780	–
O=C(Oc1ccc(Cl)cc1)N1CCN2CCC1CC2	79	145	> 5000	IC50 [7]: > 5000 nM
O=C(Oc1ccc(-c2ccncc2)cc1)N1CCN2CCC1CC2	207	191	–	–
O=C(Oc1ccccc1Cl)N1CCN2CCC1CC2	868	–	–	–
O=C(Oc1ccc(-c2ccccc2)cc1)N1CCN2CCC1CC2	215	111	–	–
O=C(Oc1ccc(Br)cc1)N1CCCN2CCC1CC2	383	27	> 10000	–

Structure (SMILES)	Ki [1] [nM]	Activity [2] [%]	IC50 [12] [nM]	further results
O=C(c1ccccc1)c1cc(OC(=O)N2CCN3CCC2CC3)ccc1Br	16	201	2040	IC50 [7]: 1390 nM
O=C(Oc1ccccc1Br)N1CCN2CCC1CC2	725	–	–	–
C[C@@H]1CN(C(=O)Oc2ccc(Br)cc2)C[C@H](C)N1	> 5000	< 0.1	–	–
O=C(Cc1ccc(Br)cc1)N1CCN2CCC1CC2	> 5000	1.7	–	–
O=C(Oc1ccc(-c2cccnc2)cc1)N1CCN2CCC1CC2	203	189	> 5000	–
O=C(Oc1ccc(Br)c(Cl)c1)N1CCN2CCC1CC2	33	203	7120	IC50 [7]: 2090 nM
O=c1c(Br)ccc2n1C[C@@H]1CNC[C@H]2C1	–	–	–	IC50 [7]: 15.6 nM
O=C(c1ccccc1)c1ccc(OC(=O)N2CCN3CCC2CC3)cc1	95	35	–	–
S=C(Oc1ccccc1)N1CCN2CCC1CC2	749	28	–	–
O=C(Oc1cccc(F)c1)N1CCN2CCC1CC2	35	47	1060	–
O=C(Oc1ccc(Cl)c(F)c1)N1CCN2CCC1CC2	86	110	6980	IC50 [7]: 9960 nM
O=C(Oc1ccc(Oc2ccccc2)cc1)N1CCN2CCC1CC2	212	241	–	–
O=S(=O)(c1ccc(Br)cc1)N1CCN2CCC1CC2	> 4720	–	–	–
O=C(Oc1cccc(Oc2ccccc2)c1)N1CCN2CCC1CC2	13	40	–	–
O=C(Oc1ccc(Br)cc1)N1CCN2CCC(CC2)C1	763	–	> 10000	–
O=C(Oc1ccc(-c2ccccn2)cc1)N1CCN2CCC1CC2	354	174	–	–
O=C(Oc1ccccc1)N1CCN2CCC1CC2	739	99	1040	–
O=C(Oc1cccc(Cl)c1)N1CCN2CCC1CC2	32	77	3500	–
O=C(Oc1ccc(Cl)c(Cl)c1)N1CCN2CCC1CC2	31	195	–	–
O=C(OCc1ccccc1)N1CCN2CCC1CC2	3350	–	–	–
